Test results reported in ChEMBL document CHEMBL2146464, “Structure-activity relationship study of nitrosopyrimidines acting as antifungal agents” (Bioorg Med Chem, 2012).
≈ marks a conversion by molar mass, not a printed value. Calls of active or inactive are those of the source. No cut-off for these calls is given here.

What was measured:
[1] = test system: Candida albicans; assay: Antifungal activity against Candida albicans ATCC 10231 after 48 hrs by NCCLS broth microdilution method; assay type: functional; settings: ATCC 10231, 48 h, read-out: MIC100
Method in brief: (§1)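 Yeast MIC by NCCLS M27-A3 broth microdilution in RPMI-1640 buffered to pH 7.0 with MOPS. Twofold dilutions of 250–0.98 µg/mL, final DMSO ≤1%. Inoculum 1–5 × 10³ CFU/mL. Incubated at 30 °C in a moist dark chamber. Read visually at 48 h. MIC100 is the lowest concentration with no visible growth versus drug-free control.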

[2] = test system: Candida tropicalis; assay: Antifungal activity against Candida tropicalis after 48 hrs by NCCLS broth microdilution method; assay type: functional; settings: read-out: MIC100; method in brief: as §1
[3] = test system: Cryptococcus neoformans; assay: Antifungal activity against Cryptococcus neoformans ATCC 32264 after 48 hrs by NCCLS broth microdilution method; assay type: functional; settings: ATCC 32264, 48 h, read-out: MIC100; method in brief: as §1
[4] = test system: Candida tropicalis; assay: Antifungal activity against Candida tropicalis by microplate reader analysis; assay type: functional
[5] = test system: Cryptococcus neoformans; assay: Fungicidal activity against Cryptococcus neoformans ATCC 32264 after 48 hrs by agar plate dilution method; assay type: functional; settings: ATCC 32264, 48 h
Method in brief: (§2)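 MFC: after the microdilution MIC, material from each clear well was plated onto RPMI-1640 agar buffered with MOPS. Plates incubated at 30 °C and read after 48 h. MFC is the lowest concentration giving total inhibition of visible growth.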

[6] = test system: Candida albicans; assay: Fungicidal activity against Candida albicans ATCC 10231 at 0.98 to 250 ug/mL after 48 hrs by agar plate dilution method; assay type: functional, organism-based; method in brief: as §2
[7] = test system: Candida tropicalis; assay: Fungicidal activity against Candida tropicalis at 0.98 to 250 ug/mL after 48 hrs by agar plate dilution method; assay type: functional, organism-based; method in brief: as §2
[8] = test system: Aspergillus flavus; assay: Antifungal activity against Aspergillus flavus ATCC 9170 at 0.98 to 250 ug/mL by NCCLS broth microdilution method; assay type: functional, organism-based
Method in brief: (§3)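 MIC by broth microdilution per NCCLS M27-A3/M38-A2 in RPMI-1640 buffered to pH 7.0 with MOPS. Twofold dilutions from 250–0.98 µg/mL, final DMSO ≤1%. Inoculum 1–5 × 10³ CFU/mL. Incubated in a moist dark chamber, 30 °C for Aspergillus and 28–30 °C for dermatophytes. Read visually when control growth allowed. Endpoint is the lowest concentration giving total inhibition of visible growth (MIC100).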

[9] = test system: Aspergillus fumigatus; assay: Antifungal activity against Aspergillus fumigatus ATCC 26934 at 0.98 to 250 ug/mL by NCCLS broth microdilution method; assay type: functional, organism-based; method in brief: as §3
[10] = test system: Aspergillus niger; assay: Antifungal activity against Aspergillus niger ATCC 9029 at 0.98 to 250 ug/mL by NCCLS broth microdilution method; assay type: functional, organism-based; method in brief: as §3
[11] = test system: Nannizzia gypsea; assay: Antifungal activity against Microsporum gypseum CCC 115 at 0.98 to 250 ug/mL by NCCLS broth microdilution method; assay type: functional, organism-based; method in brief: as §3
[12] = test system: Trichophyton rubrum; assay: Antifungal activity against Trichophyton rubrum CCC 110 at 0.98 to 250 ug/mL by NCCLS broth microdilution method; assay type: functional, organism-based; method in brief: as §3
[13] = test system: Trichophyton mentagrophytes; assay: Antifungal activity against Trichophyton mentagrophytes ATCC 9972 at 0.98 to 250 ug/mL by NCCLS broth microdilution method; assay type: functional, organism-based; method in brief: as §3
[14] = test system: Candida albicans; assay: Antifungal activity against Candida albicans ATCC 10231 assessed as growth inhibition at 250 ug/mL after 24 hrs by microplate reader analysis; assay type: functional; settings: ATCC 10231, 24 h, read-out: GI
Method in brief: (§4)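 96-well RPMI-1640 wells with compound at final 250–0.98 µg/mL (DMSO ≤1%). Inoculum 100 µL, 1–5 × 10³ CFU/mL, 200 µL final. Each well includes growth (DMSO, no compound) and sterility controls. % inhibition = 100 − (CTW−SCW)/(GCW−SCW) × 100, run in duplicate.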

[15] = test system: Candida tropicalis; assay: Antifungal activity against Candida tropicalis assessed as growth inhibition at 250 ug/mL by microplate reader analysis; assay type: functional; settings: read-out: GI
[16] = test system: Cryptococcus neoformans; assay: Antifungal activity against Cryptococcus neoformans ATCC 32264 assessed as growth inhibition at 250 ug/mL after 48 hrs by microplate reader analysis; assay type: functional; settings: ATCC 32264, 48 h, read-out: GI
Method in brief: (§5)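 Microplate growth-inhibition assay in RPMI-1640, compound at final 250–0.98 µg/mL (DMSO ≤1%). Inoculum 1–5 × 10³ CFU/mL. Sterility and DMSO growth controls included. Percent inhibition is computed from blank-corrected OD relative to the growth control, tested in duplicate.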

[17] = test system: Candida albicans; assay: Antifungal activity against Candida albicans ATCC 10231 assessed as growth inhibition at 125 ug/mL after 24 hrs by microplate reader analysis; assay type: functional; settings: ATCC 10231, 24 h, read-out: GI; method in brief: as §4
[18] = test system: Candida tropicalis; assay: Antifungal activity against Candida tropicalis assessed as growth inhibition at 125 ug/mL by microplate reader analysis; assay type: functional; settings: read-out: GI
[19] = test system: Cryptococcus neoformans; assay: Antifungal activity against Cryptococcus neoformans ATCC 32264 assessed as growth inhibition at 125 ug/mL after 48 hrs by microplate reader analysis; assay type: functional; settings: ATCC 32264, 48 h, read-out: GI; method in brief: as §5
[20] = test system: Candida albicans; assay: Antifungal activity against Candida albicans ATCC 10231 assessed as growth inhibition at 62.5 ug/mL after 24 hrs by microplate reader analysis; assay type: functional; settings: ATCC 10231, 24 h, read-out: GI; method in brief: as §4
[21] = test system: Candida tropicalis; assay: Antifungal activity against Candida tropicalis assessed as growth inhibition at 62.5 ug/mL by microplate reader analysis; assay type: functional; settings: read-out: GI
[22] = test system: Cryptococcus neoformans; assay: Antifungal activity against Cryptococcus neoformans ATCC 32264 assessed as growth inhibition at 62.5 ug/mL after 48 hrs by microplate reader analysis; assay type: functional; settings: ATCC 32264, 48 h, read-out: GI; method in brief: as §5
[23] = test system: Candida albicans; assay: Antifungal activity against Candida albicans ATCC 10231 assessed as growth inhibition at 31.25 ug/mL after 24 hrs by microplate reader analysis; assay type: functional; settings: ATCC 10231, 24 h, read-out: GI; method in brief: as §4
[24] = test system: Candida tropicalis; assay: Antifungal activity against Candida tropicalis assessed as growth inhibition at 31.25 ug/mL by microplate reader analysis; assay type: functional; settings: read-out: GI
[25] = test system: Cryptococcus neoformans; assay: Antifungal activity against Cryptococcus neoformans ATCC 32264 assessed as growth inhibition at 31.25 ug/mL after 48 hrs by microplate reader analysis; assay type: functional; settings: ATCC 32264, 48 h, read-out: GI; method in brief: as §5
[26] = test system: Candida albicans; assay: Antifungal activity against Candida albicans ATCC 10231 assessed as growth inhibition at 15.6 ug/mL after 24 hrs by microplate reader analysis; assay type: functional; settings: ATCC 10231, 24 h, read-out: GI; method in brief: as §4
[27] = test system: Candida tropicalis; assay: Antifungal activity against Candida tropicalis assessed as growth inhibition at 15.6 ug/mL by microplate reader analysis; assay type: functional; settings: read-out: GI
[28] = test system: Cryptococcus neoformans; assay: Antifungal activity against Cryptococcus neoformans ATCC 32264 assessed as growth inhibition at 15.6 ug/mL after 48 hrs by microplate reader analysis; assay type: functional; settings: ATCC 32264, 48 h, read-out: GI; method in brief: as §5
[29] = test system: Candida albicans; assay: Antifungal activity against Candida albicans ATCC 10231 assessed as growth inhibition at 7.8 ug/mL after 24 hrs by microplate reader analysis; assay type: functional; settings: ATCC 10231, 24 h, read-out: GI; method in brief: as §4
[30] = test system: Candida tropicalis; assay: Antifungal activity against Candida tropicalis assessed as growth inhibition at 7.8 ug/mL by microplate reader analysis; assay type: functional; settings: read-out: GI
[31] = test system: Cryptococcus neoformans; assay: Antifungal activity against Cryptococcus neoformans ATCC 32264 assessed as growth inhibition at 7.8 ug/mL after 48 hrs by microplate reader analysis; assay type: functional; settings: ATCC 32264, 48 h, read-out: GI; method in brief: as §5
[32] = test system: Candida albicans; assay: Antifungal activity against Candida albicans ATCC 10231 assessed as growth inhibition at 3.9 ug/mL after 24 hrs by microplate reader analysis; assay type: functional; settings: ATCC 10231, 24 h, read-out: GI; method in brief: as §4
[33] = test system: Candida tropicalis; assay: Antifungal activity against Candida tropicalis assessed as growth inhibition at 3.9 ug/mL by microplate reader analysis; assay type: functional; settings: read-out: GI
[34] = test system: Cryptococcus neoformans; assay: Antifungal activity against Cryptococcus neoformans ATCC 32264 assessed as growth inhibition at 3.9 ug/mL after 48 hrs by microplate reader analysis; assay type: functional; settings: ATCC 32264, 48 h, read-out: GI; method in brief: as §5
[35] = test system: Candida albicans; assay: Antifungal activity against Candida albicans ATCC 10231 after 24 hrs by microplate reader analysis; assay type: functional; settings: ATCC 10231, 24 h; method in brief: as §4
[36] = Acute toxicity in bony fish assessed as mortality at 38.4 ug/mL after 96 hrs; settings: actinopterygii; read-out: Activity
Method in brief: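 Guppy (Poecilia reticulata) acute static exposure: 10 fish per concentration in 2 L wide-mouthed jars holding the test solution. Compounds were added from […] to give the final concentrations. Dead fish were counted and removed every 24 h, with general condition noted; percentage mortality was scored at 96 h. Two experiments, each in triplicate.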

[37] = test system: Cryptococcus neoformans; assay: Antifungal activity against Cryptococcus neoformans ATCC 32264 after 48 hrs by microplate reader analysis; assay type: functional; settings: ATCC 32264, 48 h; method in brief: as §5

Q: With `COc1nc(N)nc(Nc2cccc(Cl)c2)c1N=O` as the compound, how does the MIC [1] read?
A: 125 µg/mL (≈ 447 µM)

Q: And the MIC [2]?
A: 125 µg/mL (≈ 447 µM)

Q: What about the MIC [3] of the same compound?
A: 125 µg/mL (≈ 447 µM)

Q: What about the MIC50 [4] of the same compound?
A: 3.9 µg/mL (≈ 13.9 µM)

Q: What about the MFC [5] of the same compound?
A: 250 µg/mL (≈ 894 µM)

Q: And the Activity [6]?
A: inactive

Q: What about the Activity [7] of the same compound?
A: inactive

Q: What about the Activity [8] of the same compound?
A: inactive

Q: And the Activity [9]?
A: inactive

Q: And the Activity [10]?
A: inactive

Q: What about the Activity [11] of the same compound?
A: inactive

Q: And the Activity [12]?
A: inactive

Q: What about the Activity [13] of the same compound?
A: inactive

Q: And the inhibition of growth at 250 µg/mL [14]?
A: 100%

Q: What about the inhibition of growth at 250 µg/mL [15] of the same compound?
A: 100%

Q: And the inhibition of growth at 250 µg/mL [16]?
A: 100%

Q: And the inhibition of growth at 125 µg/mL [17]?
A: 100%

Q: And the inhibition of growth at 125 µg/mL [18]?
A: 100%

Q: And the inhibition of growth at 125 µg/mL [19]?
A: 100%

Q: What about the inhibition of growth at 62.5 µg/mL [20] of the same compound?
A: 92.7%

Q: And the inhibition of growth at 62.5 µg/mL [21]?
A: 87.9%

Q: And the inhibition of growth at 62.5 µg/mL [22]?
A: 83.7%

Q: What about the inhibition of growth at 31.25 µg/mL [23] of the same compound?
A: 91.8%

Q: What about the inhibition of growth at 31.25 µg/mL [24] of the same compound?
A: 85.2%

Q: What about the inhibition of growth at 31.25 µg/mL [25] of the same compound?
A: 81.3%

Q: What about the inhibition of growth at 15.6 µg/mL [26] of the same compound?
A: 86.3%

Q: And the inhibition of growth at 15.6 µg/mL [27]?
A: 75.2%

Q: What about the inhibition of growth at 15.6 µg/mL [28] of the same compound?
A: 80.6%

Q: And the inhibition of growth at 7.8 µg/mL [29]?
A: 80.3%

Q: What about the inhibition of growth at 7.8 µg/mL [30] of the same compound?
A: 64.5%

Q: And the inhibition of growth at 7.8 µg/mL [31]?
A: 74.9%

Q: What about the inhibition of growth at 3.9 µg/mL [32] of the same compound?
A: 53.3%

Q: And the inhibition of growth at 3.9 µg/mL [33]?
A: 48.8%

Q: What about the inhibition of growth at 3.9 µg/mL [34] of the same compound?
A: 53.2%

Q: What about the MIC50 [35] of the same compound?
A: 3.9 µg/mL (≈ 13.9 µM)

Q: And the mortality at 96 h, 38.4 ug/mL [36]?
A: 0%

Q: What about the MIC50 [37] of the same compound?
A: 3.9 µg/mL (≈ 13.9 µM)
